# MrgX1 allo act – allosterically activates human MrgX1 receptor signaling; MrgX1-HEK293, Fluo-4 calcium flux, FDSS; hits give high values; B-score at 10 µM; actives 0.63% (n = 310,000);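 active = plate-corrected calcium response at least 3 library SD above typical, normal starting fluorescence, not activating the receptor alone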;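 also: compound read alongside a low EC10 to EC30 dose of BAM8-22 agonist; peak minus trough fluorescence over baseline measured at the second addition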
# Target sequence (Q96LB2 whole entry, looked up): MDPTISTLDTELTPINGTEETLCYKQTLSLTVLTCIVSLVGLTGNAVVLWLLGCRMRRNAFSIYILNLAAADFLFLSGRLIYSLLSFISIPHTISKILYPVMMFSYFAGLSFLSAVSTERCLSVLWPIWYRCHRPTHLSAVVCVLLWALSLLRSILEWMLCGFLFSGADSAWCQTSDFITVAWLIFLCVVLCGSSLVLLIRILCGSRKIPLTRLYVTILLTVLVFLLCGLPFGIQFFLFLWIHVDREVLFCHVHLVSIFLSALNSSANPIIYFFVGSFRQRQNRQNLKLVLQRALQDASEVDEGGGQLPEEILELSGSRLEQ
# RGS4 pot – potentiators or activators of RGS4. AID 463111. HEK293 M3R/inducible RGS4, carbachol calcium flux Fluo4; hits give low values. B-score at 10 µM. actives 0.92% (n = 310,000);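 active = B-score of the integrated calcium signal more than 4 SD below the library mean, with starting fluorescence not abnormally high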;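 also: negative B-score means reduced calcium response which marks RGS4 activation or potentiation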
#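 Reagent: ECmax carbachol challenge; Test system: M3R-expressing HEK293 line, RGS4 induced by doxycycline; Schedule: overnight RGS4 induction, 30 min dye load 37 °C, 20 min compound RT; Detection: calcium dye Fluo4 fluorescence; Read-out: Agonist-evoked peak-minus-minimum fluorescence over baseline, integrated ratio, B score.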
# RGS4 block – inhibitors of human RGS4. B-score at 10 µM. P49798. actives 0.45% (n = 310,000). HEK293 M3R/RGS4 inducible, Fluo-4 calcium flux; hits give high values; triggered by carbachol at its EC20;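 active = B-score, a plate-corrected calcium signal, over three deviations above library mean, with baseline fluorescence within five deviations of library mean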;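 also: RGS4 expression induced by doxycycline in cells with stable M3 receptor; B-score is computed from the integrated fluorescence ratio over baseline after carbachol; higher B-score means a larger calcium signal and so more RGS4 inhibition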
# Target sequence (P49798 whole entry, looked up): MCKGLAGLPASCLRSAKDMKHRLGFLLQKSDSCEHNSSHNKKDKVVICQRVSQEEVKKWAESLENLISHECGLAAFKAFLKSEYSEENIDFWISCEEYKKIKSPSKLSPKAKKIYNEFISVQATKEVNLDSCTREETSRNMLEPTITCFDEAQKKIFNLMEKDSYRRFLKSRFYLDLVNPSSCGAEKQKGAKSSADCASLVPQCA
# MrgX1 agonist – human MrgX1 receptor agonism, primary screen | Q96LB2 | MrgX1-HEK293 cells, Fluo-4 calcium fluorescence, agonist mode; hits give high values | B-score at 10 µM | actives 0.44% (n = 310,000) | AID 588627;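 active = calcium response B-score plate-corrected fluorescence ratio at least 3 library SD, with starting fluorescence B-score inside 5 SD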
#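 System: HEK293 cells stably expressing human MrgX1 receptor; Dosing: test compound in the initial addition of three; Schedule: overnight plating, then 30 min 37 °C plus 30 min room-temperature dye loading; Detection: kinetic calcium dye fluorescence, Fluo-4 NW; Controls: per-plate positive and negative controls for Z′ factor.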
# MrgX1 antagonist – human MrgX1 receptor antagonism, primary screen; MRGX1-HEK293 calcium flux, Fluo-4, BAM8-22 antagonism; hits give low values; AID 588676; Q96LB2; actives 1.3% (n = 310,000); B-score at 10 µM;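 active = calcium-response B-score plate-corrected more than 3 library SD below zero, starting fluorescence within 5 deviations, no agonist response on first addition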;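 also: peak minus trough fluorescence over baseline after final BAM8-22 challenge near maximal dose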
# RGS4 block valid – RGS4 inhibitor validation; shares compounds with RGS4 block; HEK293 M3R/RGS4, carbachol calcium Fluo-4 fluorescence; carbachol added at its EC20; 0 = buffer wells, 100 = carbachol control; calcium response, % at 10 µM; actives 65% (n = 1,700); AID 492999;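 active = duplicate-averaged calcium response above the buffer-only control mean plus 5 SD of those controls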;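 also: integrated fluorescence ratio F max minus min over baseline F0; higher response in RGS4-induced cells means RGS4 inhibition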
# M3R Ca ctr – non-induced cell nonspecific activity of RGS4 inhibitors; shares compounds with RGS4 block; HEK293 M3R non-induced, carbachol calcium Fluo-4; submaximal (EC20) carbachol stimulus; buffer wells 0%, carbachol control wells 100%; activity (percent), % at 10 µM; actives 20% (n = 1,900); AID 493000; call rule not given here;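 also: RGS4 induction absent so cells express M3R without RGS4; higher means more calcium signal and flags a non-specific hit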
# M3R basal Ca ctr – second counter-screen for RGS4 inhibitors: non-induced cells without carbachol | shares compounds with RGS4 block | HEK293 M3R/RGS4 non-induced, Fluo-4 calcium, no carbachol; normalised: buffer wells 0%, carbachol wells 100% | calcium response (agonist-mode artifact), % at 10 µM | actives 22% (n = 1,900);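 active = duplicate-averaged calcium rise in uninduced cells above buffer wells' mean plus 5 SD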
# Numbers stand for hits; n = inactive; x = not tested or not shown. This is a sample that favours compounds with a hit; in the whole collection about 3.5% have one here.
SMILES,MrgX1 allo act,RGS4 pot,RGS4 block,MrgX1 agonist,MrgX1 antagonist,RGS4 block valid,M3R Ca ctr,M3R basal Ca ctr
COc1ccc(OC)c(S(=O)(=O)N2CCCC(C(=O)N3CCOCC3)C2)c1 (stereo not drawn),n,n,4.8,n,n,n,n,n
S=C1NC[C@H](Cc2ccccc2)N1CCCCC1CCCCC1,n,n,n,n,n,n,n,n
CCN(CC)CCCn1c(=S)[nH]c2cc(OC)c(OC)cc2c1=O,n,n,n,n,n,x,x,x
CCOC(=O)COc1ccc(/C=C/[N+](=O)[O-])c(OCC(=O)OCC)c1,n,n,11.3,n,n,24.5%,33.5%,n
CC(C)C(=O)N1CCC2(CC1)Oc1ccc(Cl)cc1C(=O)C21CC(c2cccnc2)=NO1 (stereo not drawn),n,n,n,n,n,x,x,x
COc1ccccc1NC(=O)c1cc2ccc(O)cc2o/c1=N\O,n,n,n,n,n,n,n,n
CN(C)/C=C1\SC(=S)N(c2ccc(F)cc2)C1=O,n,n,n,n,n,x,x,x
CN1C/C(=C/c2ccsc2)C(=O)/C(=C/c2ccsc2)C1,n,n,6.81,n,n,9.5%,n,n
CCOC(=O)/C=C/C(=O)OCC(=O)N1CCN(C(=O)c2ccco2)CC1,n,n,5.7,n,n,18%,n,n
COc1cccc(C(=O)c2c(C)c(CCC#N)n3ccccc23)c1,n,n,n,n,n,x,x,x
CC(C)OP(=O)(OC(C)C)/C(C=O)=N\Nc1ccc([N+](=O)[O-])cc1,n,n,6.6,n,n,13%,n,n
CCc1ccccc1-n1ncc(C(=O)Nc2ccccc2OC)c1C,n,n,7.41,n,n,n,n,31.5%
CCCN1C(=O)/C(=C/c2nc3ccccc3c(=O)[nH]2)c2ccccc21,n,n,11,n,n,8.5%,n,n
CCOC(=O)Nc1ccc(=O)n(Cc2c(Cl)cccc2Cl)c1,n,n,7.7,n,n,36%,28%,n
CC(C)CCOc1ccc(C(=O)N2CCCC2C(=O)O)cc1 (stereo not drawn),n,n,n,n,n,x,x,x
CC(=O)/C(=C/c1ccccc1)C(=O)Nc1ccccc1C,n,n,28,n,n,64%,64%,n
OCC(O)[C@@H](O[C@H]1O[C@H](CO)[C@@H](O)[C@H](O)[C@H]1O)[C@H](O)[C@@H](O)CO (stereo partly drawn),n,n,n,n,n,x,x,x
COC(=O)c1sccc1NC(=O)c1cc(-c2cc(C)ccc2C)nc2ccccc12,n,n,n,n,n,x,x,x
CC1=NN2C(=N)/C(=C\c3ccc(SCc4ccccc4)o3)C(=O)N=C2S1,n,n,n,n,n,x,x,x
O=C(CC1Nc2cccc3cccc(c23)NC1=O)Nc1ccc(F)cc1 (stereo not drawn),n,n,5.33,n,n,34.0%,n,n
O=C(Cc1cccs1)N1CCC(c2nc3c(nnn3Cc3ccccc3)c(=O)[nH]2)CC1,n,n,n,n,n,n,n,n
O=C(CN1C(=O)S/C(=C\C=C\c2ccccc2)C1=O)Nc1ccccc1C(=O)O,n,n,n,n,n,x,x,x
O=C(Cn1cc2c(n1)CCCCC2)N1CCc2ccccc2C1,n,n,n,n,n,x,x,x
O=C(O)c1cccc(Nc2nc(Nc3ccccc3)nc(N3CCCC3)n2)c1,n,n,n,n,n,x,x,x
COc1ccc(S(=O)(=O)N2CCN(C/C=C/c3ccccc3)CC2)cc1F,n,n,n,n,n,x,x,x
SMILES,MrgX1 allo act,RGS4 pot,RGS4 block,MrgX1 agonist,MrgX1 antagonist,RGS4 block valid,M3R Ca ctr,M3R basal Ca ctr
O=c1[nH]c(/C=C/c2ccccc2Cl)c([N+](=O)[O-])c(=O)[nH]1,n,n,10.5,n,n,43.5%,41.5%,n
Cc1cccc(N2C(=O)/C(=C\c3ccc(C(=O)O)cc3)c3ccccc3C2=O)c1,n,n,10.3,n,n,37.5%,n,n
O=C(c1cccc(C(=O)N2CCN(c3ncccn3)CC2)c1)N1CCN(c2ncccn2)CC1,n,n,n,n,n,x,x,x
Cc1c(C(=O)N2CCCC2)c(S(=O)(=O)Nc2ccccc2)c(C)n1C,n,n,n,n,n,x,x,x
CCc1noc(C)c1C(=O)N1CC(C)OC(C)C1 (stereo not drawn),n,n,n,n,n,x,x,x
CCOc1c(Cl)cc(CNc2ccc(N3CCCC3)cc2)cc1OC,x,n,5.7,x,x,18%,n,n
CC(=C/c1ccccc1)/C=N/n1c(-c2ccncc2)n[nH]c1=S,n,n,5.13,n,n,16.0%,n,n
O=c1/c(=C/c2cccc3ccccc23)sc2ncnn12,n,n,n,n,n,x,x,x
CC1(C)CC(=O)c2sc(NC(=O)CCS(=O)(=O)c3ccccc3)nc2C1,n,n,4.68,n,n,7.5%,n,n
COC(=O)CSc1[nH]c2ccc(F)cc2c1[N+](=O)[O-],n,n,19,n,n,34%,n,n
O=CC1=C(c2ccccc2)Oc2ccccc2O1,n,n,10,n,n,19%,40%,n
COC(=O)c1cc(=O)n(CCc2ccc(OC)c(OC)c2)c(=Nc2ccc(F)c(Cl)c2)s1,n,n,5.4,n,n,13%,n,10%
N#CC(C(=O)NC1CC1)c1nc2ccccc2nc1N1CCCC1 (stereo not drawn),n,n,n,n,n,x,x,x
COc1ccc(C(=O)CCN2CCCCCC2)cc1,n,n,11,39,n,n,n,28%
CCNCC(=O)N1c2ccccc2CCc2ccc(NC(=O)OCC)cc21,n,n,n,n,n,x,x,x
COc1ccc(OC)c(-n2c(-c3cccc(C)c3)n[nH]c2=S)c1,n,n,n,n,n,x,x,x
CC(C)NC(=O)c1cnc(N2CCN(c3ccccn3)CC2)c2ccccc12,n,n,n,n,n,x,x,x
O[C@@H](c1cc(C(F)(F)F)nc2c(C(F)(F)F)cccc12)[C@H]1CCCCN1,n,n,5.71,n,n,26.5%,n,46.0%
COc1ccc(/C=C2\C(=O)ON=C2c2ccccc2)cc1,n,n,n,n,n,x,x,x
Cc1ccc(N(CN2C(=O)C3C4CCC(C4)C3C2=O)C(=O)c2ccco2)cc1 (stereo not drawn),n,n,n,n,n,x,x,x
CC(C)Cc1nnc(NC(=O)CCC(=O)NC2CCCCC2)s1,n,n,n,n,n,x,x,x
COc1ccc(OC)c(NC(=O)C2CCN(S(=O)(=O)c3ccc4c(c3)CC(C)N4C(C)=O)CC2)c1 (stereo not drawn),n,n,n,n,n,x,x,x
